Consider seven molecules from article PMC4289021 (Nature, 2014).

The subject of assay [1] is full-length RNF146 or RNF146(RING-WWE). Kind of assay: E2~Ub/lysine reactivity assay with UbcH5. It counts as biochemical, human. The settings on record: ligand added to full-length RNF146 or RING-WWE fragment, not RING-only construct. The essentials:
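Mouse RNF146(RING-WWE) (residues 30–183), made from a GST-tagged construct with TEV cleavage, or His6-T7-tagged full-length RNF146. UbcH5~Ub was charged by wheat E1 (1.5 μM) with 100 μM E2, 200 μM K0 Ub, 2.5 mM MgCl2 and 2 mM ATP in PBS at 37 °C for 30 min, then SEC-purified. Final: 25 μM E2, 4 or 8 μM E3, ± iso-ADPr. Started with 40 mM L-lysine at 35 °C; sampled 1–15 min; non-reducing SDS-PAGE, Coomassie/Oriole stain.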

Assay [2] addresses T1, TNKS(5ARC) (human, UniProt O95271 173-961).
T1 sequence (looked up): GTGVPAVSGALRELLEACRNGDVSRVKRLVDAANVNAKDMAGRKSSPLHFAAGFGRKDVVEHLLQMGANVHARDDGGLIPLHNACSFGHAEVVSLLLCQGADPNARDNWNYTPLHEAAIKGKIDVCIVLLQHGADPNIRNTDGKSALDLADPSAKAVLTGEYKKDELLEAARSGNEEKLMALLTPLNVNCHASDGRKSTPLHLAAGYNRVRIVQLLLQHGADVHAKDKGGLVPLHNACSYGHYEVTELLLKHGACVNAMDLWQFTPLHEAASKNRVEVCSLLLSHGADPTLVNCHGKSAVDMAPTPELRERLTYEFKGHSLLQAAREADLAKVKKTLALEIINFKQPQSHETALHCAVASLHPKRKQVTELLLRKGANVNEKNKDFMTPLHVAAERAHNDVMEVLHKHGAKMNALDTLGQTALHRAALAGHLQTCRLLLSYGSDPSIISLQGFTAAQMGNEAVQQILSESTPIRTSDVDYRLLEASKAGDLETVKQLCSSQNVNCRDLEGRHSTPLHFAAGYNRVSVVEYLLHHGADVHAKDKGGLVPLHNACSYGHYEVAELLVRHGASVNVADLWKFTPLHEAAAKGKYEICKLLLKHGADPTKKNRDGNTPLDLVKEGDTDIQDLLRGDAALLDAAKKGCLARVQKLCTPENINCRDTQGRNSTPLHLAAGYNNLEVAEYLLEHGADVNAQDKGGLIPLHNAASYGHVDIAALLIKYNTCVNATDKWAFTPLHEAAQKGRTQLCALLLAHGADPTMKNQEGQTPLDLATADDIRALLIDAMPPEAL
Kind of assay: pull-down.

Assay [3] addresses T1, TNKS(5ARC). Kind of assay: SEC-MALS. A general note: SEC sorts molecules by how far they enter the pores of the column.
Assay [4] concerns the target T2, Full-length mouse tankyrase-1 (mouse, UniProt Q6PFX9 1-1320).
T2 sequence (looked up): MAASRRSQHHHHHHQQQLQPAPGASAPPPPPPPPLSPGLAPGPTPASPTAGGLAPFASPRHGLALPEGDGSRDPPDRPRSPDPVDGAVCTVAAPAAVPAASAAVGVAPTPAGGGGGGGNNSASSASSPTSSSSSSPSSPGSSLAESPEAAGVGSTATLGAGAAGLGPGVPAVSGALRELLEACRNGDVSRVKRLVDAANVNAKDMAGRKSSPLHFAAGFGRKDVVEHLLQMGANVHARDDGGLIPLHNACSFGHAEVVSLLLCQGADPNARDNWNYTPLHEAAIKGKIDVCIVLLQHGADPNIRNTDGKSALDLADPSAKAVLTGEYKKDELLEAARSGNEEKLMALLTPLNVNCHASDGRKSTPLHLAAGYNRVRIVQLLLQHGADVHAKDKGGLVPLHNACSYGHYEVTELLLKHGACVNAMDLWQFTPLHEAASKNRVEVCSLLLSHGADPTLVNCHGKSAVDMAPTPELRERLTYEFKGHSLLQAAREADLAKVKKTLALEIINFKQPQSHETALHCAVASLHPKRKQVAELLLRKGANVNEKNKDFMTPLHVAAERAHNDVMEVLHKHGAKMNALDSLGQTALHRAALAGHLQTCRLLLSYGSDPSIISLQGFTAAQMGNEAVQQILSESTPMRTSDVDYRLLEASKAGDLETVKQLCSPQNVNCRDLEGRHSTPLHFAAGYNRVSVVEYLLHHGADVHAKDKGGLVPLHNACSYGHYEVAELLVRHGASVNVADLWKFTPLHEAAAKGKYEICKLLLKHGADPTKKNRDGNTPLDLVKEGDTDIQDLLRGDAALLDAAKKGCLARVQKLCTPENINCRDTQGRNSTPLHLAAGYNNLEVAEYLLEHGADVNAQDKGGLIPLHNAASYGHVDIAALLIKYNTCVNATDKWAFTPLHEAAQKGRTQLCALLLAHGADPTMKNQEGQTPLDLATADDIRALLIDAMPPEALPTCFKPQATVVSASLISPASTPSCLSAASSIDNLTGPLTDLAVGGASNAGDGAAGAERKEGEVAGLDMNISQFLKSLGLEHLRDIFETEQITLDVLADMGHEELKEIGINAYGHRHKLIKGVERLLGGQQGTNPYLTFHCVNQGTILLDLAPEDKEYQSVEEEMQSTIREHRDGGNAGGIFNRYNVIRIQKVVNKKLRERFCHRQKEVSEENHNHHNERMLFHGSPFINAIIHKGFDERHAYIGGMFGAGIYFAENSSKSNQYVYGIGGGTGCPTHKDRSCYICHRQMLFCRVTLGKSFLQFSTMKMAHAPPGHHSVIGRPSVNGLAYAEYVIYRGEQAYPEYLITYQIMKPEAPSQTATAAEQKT
Put plainly: pull-down.

In the case of poly(ADP-ribose) [PAR], the “activation of Ub transfer from UbcH5~Ub to lysine” value in assay [1] is on record as “robust activation”.

B1: GST-RNF146(1–205) (domain or fragment, human, UniProt Q9NTX7-2 1-205, looked up)
chain: MAGCGEIDHSINMLPTNRKANESCSNTAPSLTVPECAICLQTCVHPVSLPCKHVFCYLCVKGASWLGKRCALCRQEIPEDFLDKPTLLSPEELKAASRGNGEYAWYYEGRNGWWQYDERTSRELEDAFSKGKKNTEMLIAGFLYVADLENMVQYRRNEHGRRRKIKRDIIDIPKKGVAGLRLDCDANTVNLARESSADGADSVSA
For the molecule B1, the binding result in assay [2] is on record as “binds”.

B2: GST-RNF146 G337V/G338V (natural protein, human, UniProt Q9NTX7-2 1-358, looked up)
chain: MAGCGEIDHSINMLPTNRKANESCSNTAPSLTVPECAICLQTCVHPVSLPCKHVFCYLCVKGASWLGKRCALCRQEIPEDFLDKPTLLSPEELKAASRGNGEYAWYYEGRNGWWQYDERTSRELEDAFSKGKKNTEMLIAGFLYVADLENMVQYRRNEHGRRRKIKRDIIDIPKKGVAGLRLDCDANTVNLARESSADGADSVSAQSGASVQPLVSSVRPLTSVDGQLTSPATPSPDASTSLEDSFAHLQLSGDNTAERSHRGEGEEDHESPSSGRVPAPDTSIEETESDASSDSEDVSAVVAQHSLTQQRLLVSNANQTVPDRSDRSGTDRSVAGVVTVSVSVRSRRPDGQCTVTEV
In the case of B2, the binding result in assay [2] is “binds”.

B3: His6-T7-RNF146 (full-length) (natural protein, human, UniProt Q9NTX7-2 1-358, looked up)
chain: MAGCGEIDHSINMLPTNRKANESCSNTAPSLTVPECAICLQTCVHPVSLPCKHVFCYLCVKGASWLGKRCALCRQEIPEDFLDKPTLLSPEELKAASRGNGEYAWYYEGRNGWWQYDERTSRELEDAFSKGKKNTEMLIAGFLYVADLENMVQYRRNEHGRRRKIKRDIIDIPKKGVAGLRLDCDANTVNLARESSADGADSVSAQSGASVQPLVSSVRPLTSVDGQLTSPATPSPDASTSLEDSFAHLQLSGDNTAERSHRGEGEEDHESPSSGRVPAPDTSIEETESDASSDSEDVSAVVAQHSLTQQRLLVSNANQTVPDRSDRSGTDRSVAGGGTVSVSVRSRRPDGQCTVTEV
In the case of B3, in assay [3], the binding result is “binds”.

B4: GST-RNF146 G199V (natural protein, human, UniProt Q9NTX7-2 1-358, looked up)
chain: MAGCGEIDHSINMLPTNRKANESCSNTAPSLTVPECAICLQTCVHPVSLPCKHVFCYLCVKGASWLGKRCALCRQEIPEDFLDKPTLLSPEELKAASRGNGEYAWYYEGRNGWWQYDERTSRELEDAFSKGKKNTEMLIAGFLYVADLENMVQYRRNEHGRRRKIKRDIIDIPKKGVAGLRLDCDANTVNLARESSADVADSVSAQSGASVQPLVSSVRPLTSVDGQLTSPATPSPDASTSLEDSFAHLQLSGDNTAERSHRGEGEEDHESPSSGRVPAPDTSIEETESDASSDSEDVSAVVAQHSLTQQRLLVSNANQTVPDRSDRSGTDRSVAGGGTVSVSVRSRRPDGQCTVTEV
B4: the binding result in assay [2] is recorded as “binds”.

B5: GST-RNF146-R163A (natural protein, human, UniProt Q9NTX7-2 1-358, looked up)
chain: MAGCGEIDHSINMLPTNRKANESCSNTAPSLTVPECAICLQTCVHPVSLPCKHVFCYLCVKGASWLGKRCALCRQEIPEDFLDKPTLLSPEELKAASRGNGEYAWYYEGRNGWWQYDERTSRELEDAFSKGKKNTEMLIAGFLYVADLENMVQYRRNEHGRRAKIKRDIIDIPKKGVAGLRLDCDANTVNLARESSADGADSVSAQSGASVQPLVSSVRPLTSVDGQLTSPATPSPDASTSLEDSFAHLQLSGDNTAERSHRGEGEEDHESPSSGRVPAPDTSIEETESDASSDSEDVSAVVAQHSLTQQRLLVSNANQTVPDRSDRSGTDRSVAGGGTVSVSVRSRRPDGQCTVTEV
As for B5, the binding result in assay [4] is on record as “binds”.

B6: GST-RNF146 (full-length, wt) (natural protein, human, UniProt Q9NTX7-2 1-358, looked up)
chain: MAGCGEIDHSINMLPTNRKANESCSNTAPSLTVPECAICLQTCVHPVSLPCKHVFCYLCVKGASWLGKRCALCRQEIPEDFLDKPTLLSPEELKAASRGNGEYAWYYEGRNGWWQYDERTSRELEDAFSKGKKNTEMLIAGFLYVADLENMVQYRRNEHGRRRKIKRDIIDIPKKGVAGLRLDCDANTVNLARESSADGADSVSAQSGASVQPLVSSVRPLTSVDGQLTSPATPSPDASTSLEDSFAHLQLSGDNTAERSHRGEGEEDHESPSSGRVPAPDTSIEETESDASSDSEDVSAVVAQHSLTQQRLLVSNANQTVPDRSDRSGTDRSVAGGGTVSVSVRSRRPDGQCTVTEV
Regarding B6, the binding result in assay [2] is “binds”.
